# Data taken from ChEMBL document CHEMBL1126871, “Non-steroidal glucocorticoid-like substances: receptor binding and in vivo activity” (J Med Chem, 1993).
# Activity calls are given as the source filed them. The calls are words filed in the database; no cut-off is given here.
# Legend:
# [1] = target: T1, Glucocorticoid receptor (Rattus norvegicus) (UniProt P06536); assay: In vivo glucocorticoid profile, depression of adrenal weight in rat at 5 mg/kg peroral dose; format: functional, organism-based; design: dose 5 mg/kg
# T1 sequence (whole entry): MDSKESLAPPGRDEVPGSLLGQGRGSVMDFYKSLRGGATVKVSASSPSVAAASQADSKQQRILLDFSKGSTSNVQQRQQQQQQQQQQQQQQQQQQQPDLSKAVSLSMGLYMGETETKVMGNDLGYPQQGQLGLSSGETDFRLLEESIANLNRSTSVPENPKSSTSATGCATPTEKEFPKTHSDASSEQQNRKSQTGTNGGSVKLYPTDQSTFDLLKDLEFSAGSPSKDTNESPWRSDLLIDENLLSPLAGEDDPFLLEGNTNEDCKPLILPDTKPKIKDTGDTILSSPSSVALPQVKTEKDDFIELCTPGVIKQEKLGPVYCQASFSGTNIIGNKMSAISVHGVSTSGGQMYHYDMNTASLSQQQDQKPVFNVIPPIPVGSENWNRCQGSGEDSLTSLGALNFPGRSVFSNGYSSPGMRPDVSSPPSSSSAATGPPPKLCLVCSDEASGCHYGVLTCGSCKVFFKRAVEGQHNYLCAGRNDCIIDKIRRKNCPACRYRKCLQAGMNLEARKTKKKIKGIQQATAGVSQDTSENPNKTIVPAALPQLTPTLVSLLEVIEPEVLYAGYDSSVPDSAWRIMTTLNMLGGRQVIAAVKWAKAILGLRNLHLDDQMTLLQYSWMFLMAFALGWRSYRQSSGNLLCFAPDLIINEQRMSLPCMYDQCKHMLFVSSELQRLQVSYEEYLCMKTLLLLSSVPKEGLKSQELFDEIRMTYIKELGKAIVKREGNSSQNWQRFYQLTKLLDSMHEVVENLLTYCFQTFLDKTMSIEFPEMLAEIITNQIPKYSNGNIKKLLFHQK
# How it was run: (§1)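 Two-week oral glucocorticoid profile in rats. Thymus weight, adrenal weight and body weight gain are each expressed as % change from control.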
# [2] = target: T1, Glucocorticoid receptor (Rattus norvegicus); assay: (§2) In vivo glucocorticoid profile, depression of adrenal weight in rat at 1 mg/kg peroral dose; format: functional, organism-based; design: dose 1 mg/kg; how it was run: as §1
# [3] = target: T1, Glucocorticoid receptor (Rattus norvegicus); assay: (§3) In vivo glucocorticoid profile, depression of adrenal weight in rat at 25 mg/kg peroral dose; format: functional, organism-based; design: dose 25 mg/kg
# How it was run: (§4)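 Two-week oral dosing test in rats. At the end, thymus weight, adrenal weight and body weight gain are recorded and expressed as % change from control.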
# [4] = target: T1, Glucocorticoid receptor (Rattus norvegicus); assay: (§5) In vivo glucocorticoid profile, depression of thymus weight in rat at 1 mg/kg peroral dose; format: functional, organism-based; design: dose 1 mg/kg; how it was run: as §1
# [5] = target: T1, Glucocorticoid receptor (Rattus norvegicus); assay: (§6) In vivo glucocorticoid profile, depression of thymus weight in rat at 25 mg/kg peroral dose; format: functional, organism-based; design: dose 25 mg/kg; how it was run: as §4
# [6] = target: T1, Glucocorticoid receptor (Rattus norvegicus); assay: (§7) In vivo glucocorticoid profile, depression of body weight gain without altered food consumption in rat at 25 mg/kg peroral dose; format: functional, organism-based; design: dose 25 mg/kg; how it was run: as §4
# [7] = target: T1, Glucocorticoid receptor (Rattus norvegicus); assay: (§8) In vivo glucocorticoid profile, depression of body weight gain without altered food consumption in rat at 5 mg/kg peroral dose; format: functional, organism-based; design: dose 5 mg/kg; how it was run: as §4
# [8] = target: T1, Glucocorticoid receptor (Rattus norvegicus); assay: In vivo glucocorticoid profile, depression of thymus weight in rat at 5 mg/kg peroral dose; format: functional, organism-based; design: dose 5 mg/kg; how it was run: as §1
# [9] = target: T1, Glucocorticoid receptor (Rattus norvegicus); assay: In vivo anti-inflammatory activity in the rat, alpha-tocopherol filled pouch peroral dose; format: functional, organism-based
# How it was run: (§9)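 Rats receive an air-filled pouch injected with 0.5 mL DL-α-tocopherol. Oral doses are given daily for 7 days, starting on the day of pouch formation, as suspensions in 1% gum tragacanth. ED50 is in mg/kg po.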
# [10] = target: T1, Glucocorticoid receptor (Rattus norvegicus); assay: (§10) In vivo glucocorticoid profile, depression of body weight gain without altered food consumption in rat at 1 mg/kg peroral dose; format: functional, organism-based; design: dose 1 mg/kg; how it was run: as §4
# [11] = target: T1, Glucocorticoid receptor (Rattus norvegicus); assay: In vivo antiinflammatory activity in the rat, alpha-tocopherol filled pouch peroral dose; IA = inactive; format: functional, organism-based; how it was run: as §9
# [12] = target: T1, Glucocorticoid receptor (Rattus norvegicus); assay: (§11) In vivo glucocorticoid profile, depression of adrenal weight in rat at 100 mg/kg peroral dose; format: functional, organism-based; design: dose 100 mg/kg; how it was run: as §1
# [13] = target: T1, Glucocorticoid receptor (Rattus norvegicus); assay: In vivo glucocorticoid profile, depression of thymus weight in rat at 100 mg/kg peroral dose; format: functional, organism-based; design: dose 100 mg/kg; how it was run: as §1
# [14] = target: T1, Glucocorticoid receptor (Rattus norvegicus); assay: In vivo glucocorticoid profile, depression of body weight gain without altered food consumption in rat at 100 mg/kg peroral dose; format: functional, organism-based; design: dose 100 mg/kg; how it was run: as §1
# [15] = target: T1, Glucocorticoid receptor (Rattus norvegicus); assay: as §8; format: functional, organism-based; design: dose 5 mg/kg; how it was run: as §1; remark: listed apart in the source
# [16] = target: T1, Glucocorticoid receptor (Rattus norvegicus); assay: as §10; format: functional, organism-based; design: dose 1 mg/kg; how it was run: as §1; remark: listed apart in the source
# [17] = target: T1, Glucocorticoid receptor (Rattus norvegicus); assay: as §11; format: functional, organism-based; design: dose 100 mg/kg; how it was run: as §4; remark: listed apart in the source
# [18] = target: T1, Glucocorticoid receptor (Rattus norvegicus); assay: In vivo glucocorticoid profile, depression of adrenal weight in rat at 50 mg/kg peroral dose; format: functional, organism-based; design: dose 50 mg/kg; how it was run: as §1
# [19] = target: T1, Glucocorticoid receptor (Rattus norvegicus); assay: In vivo antiinflammatory activity in the rat, alpha-tocopherol filled pouch 50 mg/kg peroral dose; IA = inactive; format: functional, organism-based; design: dose 50 mg/kg
# [20] = target: T1, Glucocorticoid receptor (Rattus norvegicus); assay: In vivo glucocorticoid profile, depression of body weight gain without altered food consumption in rat at 50 mg/kg peroral dose; format: functional, organism-based; design: dose 50 mg/kg; how it was run: as §1
# [21] = target: T1, Glucocorticoid receptor (Rattus norvegicus); assay: In vivo glucocorticoid profile, depression of thymus weight in rat at 50 mg/kg peroral dose; format: functional, organism-based; design: dose 50 mg/kg; how it was run: as §1
# [22] = target: T1, Glucocorticoid receptor (Rattus norvegicus); assay: In vivo glucocorticoid profile, depression of adrenal weight in rat at 0.2 mg/kg peroral dose; format: functional, organism-based; design: dose 0.2 mg/kg; how it was run: as §1
# [23] = target: T1, Glucocorticoid receptor (Rattus norvegicus); assay: as §2; format: functional, organism-based; design: dose 1 mg/kg; how it was run: as §4; remark: listed apart in the source
# [24] = target: T1, Glucocorticoid receptor (Rattus norvegicus); assay: In vivo glucocorticoid profile, depression of thymus weight in rat at 0.2 mg/kg peroral dose; format: functional, organism-based; design: dose 0.2 mg/kg; how it was run: as §1
# [25] = target: T1, Glucocorticoid receptor (Rattus norvegicus); assay: as §5; format: functional, organism-based; design: dose 1 mg/kg; how it was run: as §4; remark: listed apart in the source
# [26] = target: T1, Glucocorticoid receptor (Rattus norvegicus); assay: In vivo glucocorticoid profile, depression of body weight gain without altered food consumption in rat at 0.2 mg/kg peroral dose; format: functional, organism-based; design: dose 0.2 mg/kg; how it was run: as §1
# [27] = target: T1, Glucocorticoid receptor (Rattus norvegicus); assay: Relative binding affinity (RBA) for glucocorticoid receptor from rat liver cytosol by displacement of [3H]-RU-28,362
# How it was run: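 Competitive binding to glucocorticoid receptor in liver cytosol from adrenalectomized rats, with [3H]RU28362 as ligand. RBA is derived from the concentrations of dexamethasone and of competitor giving 50% binding inhibition. A value of zero means binding was too low to measure.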
# [28] = target: T1, Glucocorticoid receptor (Rattus norvegicus); assay: as §3; format: functional, organism-based; design: dose 25 mg/kg; how it was run: as §1; remark: listed apart in the source
# [29] = target: T1, Glucocorticoid receptor (Rattus norvegicus); assay: In vivo antiinflammatory activity in the rat, alpha-tocopherol filled pouch 25 mg/kg peroral dose; IA = inactive; format: functional, organism-based; design: dose 25 mg/kg; how it was run: as §9
# [30] = target: T1, Glucocorticoid receptor (Rattus norvegicus); assay: as §6; format: functional, organism-based; design: dose 25 mg/kg; how it was run: as §1; remark: listed apart in the source
# [31] = target: T1, Glucocorticoid receptor (Rattus norvegicus); assay: as §7; format: functional, organism-based; design: dose 25 mg/kg; how it was run: as §1; remark: listed apart in the source
smiles,measurement,setting,value
C[C@]12Cc3cnn(-c4ccc(F)cc4)c3C=C1CC[C@@H]1OC3(CC=C12)C(=O)NC(=O)NC3=O,Change,[1],-30%
same,Change,[2],0%
same,Change,[3],-53%
same,Change,[4],0%
same,Change,[5],-84%
same,Weight gain,[6],-180
same,Weight gain,[7],-140
same,Change,[8],-72%
same,ED50,[9],4 mg/kg
same,Weight gain,[10],-65
C[C@]12Cc3cnn(-c4ccc(F)cc4)c3C=C1CC[C@H]1C2=CCCC1c1ccccn1 (stereo not given in full),ED50,[11],inactive
same,Change,[12],-48%
same,Change,[13],-64%
same,Weight gain,[14],-88
C[C@H]1C[C@@H]2[C@H]([C@@H](O)C[C@@]3(C)[C@H]2CC[C@]3(O)C(=O)CO)[C@@]2(C)C=CC(=O)C=C12,Change,[1],-42%
same,Change,[2],0%
same,Change,[4],-40%
same,Weight gain,[15],-79
same,Weight gain,[16],-45
same,Change,[8],-70%
same,ED50,[9],2 mg/kg
C[C@]12Cc3cnn(-c4ccccc4)c3C=C1CC[C@@H]1OC3(CC=C12)C(=O)NC(=O)NC3=O,Change,[17],0%
same,Change,[18],0%
same,Change,[13],0%
same,ED50,[19],inactive
same,Weight gain,[14],0
same,Weight gain,[20],0
same,Change,[21],-34%
C#CCN1C(=O)N(CC#C)C(=O)C2(CC=C3[C@H](CCC4=Cc5c(cnn5-c5ccc(F)cc5)C[C@@]43C)O2)C1=O,Change,[1],0%
same,Weight gain,[15],0
same,Change,[8],0%
CN1C(=O)N(C)C(=O)C2(CC=C3[C@H](CCC4=Cc5c(cnn5-c5ccc(F)cc5)C[C@@]43C)O2)C1=O (stereo in doubt; 12a),Change,[22],-25%
same,Change,[23],-57%
same,Change,[1],-63%
same,Change,[24],-28%
same,Change,[25],-71%
same,Weight gain,[26],-55
same,Weight gain,[15],-236
same,Change,[8],-83%
same,ED50,[9],2 mg/kg
same,Weight gain,[10],-127
C[C@]12Cc3cnn(-c4ccc(F)cc4)c3C=C1CC[C@@H]1OC3(CC=C12)C(=O)c1ccccc1C3=O,Change,[1],-64%
same,Change,[2],-56%
same,Change,[4],-61%
same,Weight gain,[15],-224
same,Weight gain,[16],-129
same,Change,[8],-79%
same,ED50,[9],10 mg/kg
CN1C(=O)N(C)C(=O)C2(CC=C3[C@H](CC[C@H]4Cc5c(cnn5-c5ccncc5)C[C@]34C)O2)C1=O,RBA,[27],0%
CCN1C(=O)N(CC)C(=O)C2(CC=C3[C@H](CCC4=Cc5c(cnn5-c5ccc(F)cc5)C[C@@]43C)O2)C1=O,Change,[17],-45%
same,Change,[28],0%
same,ED50,[29],inactive
same,Change,[30],-34%
same,Change,[13],-34%
same,Weight gain,[31],0
